{"data": "Published values collected from several papers", "target": "Phosphatidylinositol 4,5-bisphosphate 3-kinase catalytic subunit gamma isoform (PIK3CG, Homo sapiens, UniProt P48736)", "note": "Protocols differ between the studies behind these lines."}
{"SMILES": "N[C@H]1CCN(c2nccc(-c3cnn4ncccc34)n2)C1", "observed": "binding", "concentration": "1 µM", "remaining binding [%]": 100}
{"SMILES": "CN1CCN(c2cnc3c(C4CCN(C(=O)c5ccc(OC(F)(F)F)cc5N)CC4)ncnc3c2)CC1", "observed": "cell-free assay", "technique": "competition with immobilised ligand", "concentration": "1 µM", "remaining binding [%]": 95}
{"SMILES": "c1cncc(-c2cccc(Nc3nccc(NC4CCCCC4)n3)c2)c1", "observed": "binding", "technique": "competition with immobilised ligand", "concentration": "10 µM", "remaining binding [%]": 69}
{"SMILES": "CCCCN(CCCC)C(=O)CN1C[C@H](c2cc(OC)c3c(c2)OCO3)[C@@H](C(=O)O)[C@@H]1CC(C)(C)CCC", "observed": "cell-free assay", "technique": "competition with immobilised ligand", "concentration": "1 µM", "remaining binding [%]": 76.9}
{"SMILES": "Cc1cnc(Nc2ccc(C(=O)N3CCC(N4CCCC4)CC3)cc2)nc1-c1cc2ccccc2s1", "observed": "binding", "technique": "competition with immobilised ligand", "concentration": "1 µM", "remaining binding [%]": 81}
{"SMILES": "C[C@@H]1CCN(c2nccc(-c3cnn4ncccc34)n2)C1", "observed": "binding", "concentration": "1 µM", "remaining binding [%]": 58}
{"SMILES": "O=C(NCC1CCOCC1)c1n[nH]cc1NC(=O)c1c(F)cccc1F", "observed": "binding", "technique": "competition with immobilised ligand", "concentration": "1 µM", "remaining binding [%]": 100}
{"SMILES": "C=CC(=O)N1CCC(C(=O)NCC(=O)N2CCN(c3nc(-c4cnc(N)nc4C(F)F)nc(N4CCOCC4)n3)CC2)CC1", "observed": "binding", "technique": "competition with immobilised ligand", "concentration": "1 µM", "remaining binding [%]": 0.1}
{"SMILES": "FC(F)(F)c1ccc2c(c1)nc(-c1cccnc1)n2C1CC1", "observed": "cell-free assay", "technique": "competition with immobilised ligand", "concentration": "1 µM", "remaining binding [%]": 92}
{"SMILES": "CC1CCCN1c1nccc(-c2cnn3ncccc23)n1 (centres unmarked)", "observed": "binding", "concentration": "1 µM", "remaining binding [%]": 100}
{"SMILES": "COC(=O)Nc1nc2ccc(C(=O)c3ccccc3)cc2[nH]1", "observed": "cell-free assay", "technique": "competition with immobilised ligand", "concentration": "10 µM", "remaining binding [%]": 18}
{"SMILES": "CN(C)c1ncc(F)c(-c2cnn3ncccc23)n1", "observed": "binding", "concentration": "1 µM", "remaining binding [%]": 90}
{"SMILES": "O=C(c1ccc(Nc2ncc(Cl)c(-c3ccc(Cl)s3)n2)cc1)N1CCC(N2CCCC2)CC1", "observed": "binding", "technique": "competition with immobilised ligand", "concentration": "1 µM", "remaining binding [%]": 90}
{"SMILES": "CC(C)CC(=O)N1CCc2nc(-c3ccc(Br)cc3)nc(N(C)Cc3ccccc3)c2C1", "observed": "cell-free assay", "technique": "competition with immobilised ligand", "concentration": "0.1 µM", "remaining binding [%]": 100}
{"SMILES": "CNC(=O)[C@@H]1CC[C@@H](n2c(-c3ccc4cnccc4c3)nc3ccc(C(=O)NCc4cccc(C(N)=O)c4)cc32)C1", "observed": "binding", "technique": "competition with immobilised ligand", "concentration": "1 µM", "remaining binding [%]": 100}
{"SMILES": "C[C@@H](c1cccc(C#N)c1)n1cc(Cl)cc(C(N)=O)c1=N", "observed": "cell-free assay", "technique": "competition with immobilised ligand", "concentration": "1 µM", "remaining binding [%]": 100}
{"SMILES": "COc1ncc2cc3ccccc3nc2c1C#N", "observed": "cell-free assay", "technique": "competition with immobilised ligand", "concentration": "5 µM", "remaining binding [%]": 100}
{"SMILES": "Cc1cnn2ncc(-c3ccnc(N(C)C)n3)c2c1", "observed": "binding", "concentration": "1 µM", "remaining binding [%]": 47}
{"SMILES": "O=C(O)[C@@H]1[C@@H](Cn2nnc3ccccc3c2=O)CC[C@H]1C(=O)c1ccc(OCCC2CCOCC2)cc1", "observed": "cell-free assay", "technique": "competition with immobilised ligand", "concentration": "1 µM", "remaining binding [%]": 100}
{"SMILES": "CN(CCCC(F)(F)F)c1nccc(-c2cnn3ncccc23)n1", "observed": "binding", "concentration": "1 µM", "remaining binding [%]": 100}
{"SMILES": "O=C(c1ccc(Nc2ncc(Cl)c(-c3cc4ccccc4s3)n2)cc1)N1CCC(N2CCCC2)CC1", "observed": "binding", "technique": "competition with immobilised ligand", "concentration": "1 µM", "remaining binding [%]": 87}
{"SMILES": "O=C(Nc1cccnn1)N1CCC(=Cc2cccc(Oc3ccc(C(F)(F)F)cn3)c2)CC1", "observed": "cell-free assay", "technique": "competition with immobilised ligand", "concentration": "1 µM", "remaining binding [%]": 100}
{"SMILES": "CN(C)c1nccc(-c2cnn3ncccc23)n1", "observed": "binding", "concentration": "1 µM", "remaining binding [%]": 76}
